Test results taken from ChEMBL document CHEMBL4152256, “Structure-activity relationship of new antimalarial 1-aryl-3-susbtituted propanol derivatives: Synthesis, preliminary toxicity profiling, parasite life cycle stage studies, target exploration, and targeted delivery” (Eur J Med Chem, 2018).
Calls of active or inactive are those of the source. The calls are words filed in the database; no cut-off is given here.

Legend:
Plasmodium falciparum [1] = experiment: Antiplasmodial activity against multidrug-resistant Plasmodium falciparum FCR-3 by [3H]-hypoxanthine incorporation assay; format: functional, organism-based, FCR-3/Gambia; details: Plasmodium falciparum, FCR-3/Gambia
Summary of the method: (§1)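 Blood-stage P. falciparum 3D7 and FCR-3 were tested by a modified [3H]-hypoxanthine incorporation assay. Chloroquine was the reference in all runs.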

[2] = Genotoxicity in Salmonella typhimurium TA1535 harboring pSK1002 assessed as umu gene induction at 0.0002 mg/ml in presence of Sprague-Dawley rat liver S9 fraction after by SOS/umu assay relative to control; format: toxicity, organism-based; details: salmonella enterica subsp. enterica serovar typhimurium, read-out: FC
[3] = Cytotoxicity against human HepG2A16 cells by MTT assay; format: cell-based; details: HepG2A16 cells
Summary of the method: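 MTT viability assay on HepG2-A16 cells, giving CC50 values.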

[4] = Genotoxicity in Salmonella typhimurium TA1535 harboring pSK1002 assessed as umu gene induction at 0.004 mg/ml in absence of Sprague-Dawley rat liver S9 fraction after by SOS/umu assay relative to control; format: toxicity, organism-based; details: salmonella enterica subsp. enterica serovar typhimurium, read-out: FC
[5] = Genotoxicity in Salmonella typhimurium TA1535 harboring pSK1002 assessed as umu gene induction at 0.002 mg/ml in presence of Sprague-Dawley rat liver S9 fraction after by SOS/umu assay relative to control; format: toxicity, organism-based; details: salmonella enterica subsp. enterica serovar typhimurium, read-out: FC
[6] = Genotoxicity in Salmonella typhimurium TA1535 harboring pSK1002 assessed as survival at 0.0002 mg/ml in absence of Sprague-Dawley rat liver S9 fraction after by SOS/umu assay relative to control; format: toxicity, organism-based; details: salmonella enterica subsp. enterica serovar typhimurium, read-out: Survival
[7] = Genotoxicity in Salmonella typhimurium TA1535 harboring pSK1002 assessed as survival at 0.0002 mg/ml in presence of Sprague-Dawley rat liver S9 fraction after by SOS/umu assay relative to control; format: toxicity, organism-based; details: salmonella enterica subsp. enterica serovar typhimurium, read-out: Survival
[8] = Genotoxicity in Salmonella typhimurium TA1535 harboring pSK1002 assessed as survival at 0.004 mg/ml in presence of Sprague-Dawley rat liver S9 fraction after by SOS/umu assay relative to control; format: toxicity, organism-based; details: salmonella enterica subsp. enterica serovar typhimurium, read-out: Survival
[9] = Genotoxicity in Salmonella typhimurium TA1535 harboring pSK1002 assessed as umu gene induction at 0.001 mg/ml in presence of Sprague-Dawley rat liver S9 fraction after by SOS/umu assay relative to control; format: toxicity, organism-based; details: salmonella enterica subsp. enterica serovar typhimurium, read-out: FC
Plasmodium falciparum [10] = experiment: Antiplasmodial activity against chloroquine-sensitive Plasmodium falciparum 3D7 by [3H]-hypoxanthine incorporation assay; format: functional, organism-based; details: Plasmodium falciparum, 3D7; summary of the method: as §1
[11] = Selectivity index, ratio of CC50 for human HepG2A16 cells by MTT assay to IC50 for multidrug-resistant Plasmodium falciparum FCR-3; format: toxicity; details: HepG2A16 cells, read-out: Ratio CC50/IC50
Summary of the method: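 HepG2-A16 human hepatoma cells were tested by MTT viability assay to give CC50. Blood-stage activity was measured against the multidrug-resistant P. falciparum FCR-3 strain by [3H]-hypoxanthine incorporation to give IC50. SI = CC50 HepG2 / FCR-3 IC50.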

Plasmodium berghei [12] = experiment: Antiplasmodial activity against Plasmodium berghei ANKA infected in mouse assessed as inhibition of parasitemia at 50 mg/kg/day, po for 4 consecutive days starting from 2 hrs post infection by MSF assay relative to control; format: functional
Summary of the method: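 Swiss male mice (20 ± 2 g) infected ip with 10^7 P. berghei ANKA parasitized cells (day 0). Five per group dosed orally 2 h after infection and daily on days 0–3. Test compounds at 50 mg/kg/day in water:DMSO; chloroquine diphosphate at 3 mg/kg/day; vehicle controls. Parasitemia measured on day 4 by MSF assay; survival checked daily.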

Plasmodium berghei [13] = experiment: Antiplasmodial activity against Plasmodium berghei ANKA infected in mouse assessed as mouse survival time at 50 mg/kg/day, po for 4 consecutive days starting from 2 hrs post infection by MSF assay; format: functional
Summary of the method: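 Swiss male mice (20 ± 2 g) infected i.p. with 10^7 P. berghei ANKA parasitized cells in 0.1 mL 0.9% saline (day 0). Oral dosing began 2 h post-infection and continued daily on days 0–3, five mice per batch. Test drugs were given at 50 mg/kg/day in water:DMSO and chloroquine diphosphate at 3 mg/kg/day; a vehicle control was included. Survival was checked daily, and parasitemia was read on day 4 by modified MSF assay.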

[14] = Genotoxicity in Salmonella typhimurium TA1535 harboring pSK1002 assessed as survival at 0.002 mg/ml in presence of Sprague-Dawley rat liver S9 fraction after by SOS/umu assay relative to control; format: toxicity, organism-based; details: salmonella enterica subsp. enterica serovar typhimurium, read-out: Survival
[15] = Genotoxicity in Salmonella typhimurium TA1535 harboring pSK1002 assessed as survival at 0.004 mg/ml in absence of Sprague-Dawley rat liver S9 fraction after by SOS/umu assay relative to control; format: toxicity, organism-based; details: salmonella enterica subsp. enterica serovar typhimurium, read-out: Survival
[16] = Genotoxicity in Salmonella typhimurium TA1535 harboring pSK1002 assessed as survival at 0.001 mg/ml in presence of Sprague-Dawley rat liver S9 fraction after by SOS/umu assay relative to control; format: toxicity, organism-based; details: salmonella enterica subsp. enterica serovar typhimurium, read-out: Survival
[17] = Genotoxicity in Salmonella typhimurium TA1535 harboring pSK1002 assessed as umu gene induction at 0.002 mg/ml in absence of Sprague-Dawley rat liver S9 fraction after by SOS/umu assay relative to control; format: toxicity, organism-based; details: salmonella enterica subsp. enterica serovar typhimurium, read-out: FC
[18] = Genotoxicity in Salmonella typhimurium TA1535 harboring pSK1002 assessed as umu gene induction at 0.001 mg/ml in absence of Sprague-Dawley rat liver S9 fraction after by SOS/umu assay relative to control; format: toxicity, organism-based; details: salmonella enterica subsp. enterica serovar typhimurium, read-out: FC
[19] = Genotoxicity in Salmonella typhimurium TA1535 harboring pSK1002 assessed as umu gene induction at 0.0005 mg/ml in presence of Sprague-Dawley rat liver S9 fraction after by SOS/umu assay relative to control; format: toxicity, organism-based; details: salmonella enterica subsp. enterica serovar typhimurium, read-out: FC
[20] = Genotoxicity in Salmonella typhimurium TA1535 harboring pSK1002 assessed as umu gene induction at 0.004 mg/ml in presence of Sprague-Dawley rat liver S9 fraction after by SOS/umu assay relative to control; format: toxicity, organism-based; details: salmonella enterica subsp. enterica serovar typhimurium, read-out: FC
[21] = Genotoxicity in Salmonella typhimurium TA1535 harboring pSK1002 assessed as survival at 0.001 mg/ml in absence of Sprague-Dawley rat liver S9 fraction after by SOS/umu assay relative to control; format: toxicity, organism-based; details: salmonella enterica subsp. enterica serovar typhimurium, read-out: Survival
[22] = Genotoxicity in Salmonella typhimurium TA1535 harboring pSK1002 assessed as survival at 0.0005 mg/ml in presence of Sprague-Dawley rat liver S9 fraction after by SOS/umu assay relative to control; format: toxicity, organism-based; details: salmonella enterica subsp. enterica serovar typhimurium, read-out: Survival
[23] = Genotoxicity in Salmonella typhimurium TA1535 harboring pSK1002 assessed as survival at 0.0005 mg/ml in absence of Sprague-Dawley rat liver S9 fraction after by SOS/umu assay relative to control; format: toxicity, organism-based; details: salmonella enterica subsp. enterica serovar typhimurium, read-out: Survival
[24] = Genotoxicity in Salmonella typhimurium TA1535 harboring pSK1002 assessed as survival at 0.002 mg/ml in absence of Sprague-Dawley rat liver S9 fraction after by SOS/umu assay relative to control; format: toxicity, organism-based; details: salmonella enterica subsp. enterica serovar typhimurium, read-out: Survival
[25] = Solubility of the compound in DSPC:cholesterol:DSPE-PEG2000-Mal:DOPE-Rho lipid mixture at 250 uM; format: physicochemical
Summary of the method: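 Compound added at 250 µM drug to the initial liposome lipid mixture (10 mM total lipid); precipitation and UV-visible absorbance above 300 nm assessed after encapsulation, removal of unencapsulated material and extraction with 1% w/v SDS in RPMI-A.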

[26] = Genotoxicity in Salmonella typhimurium TA1535 harboring pSK1002 assessed as umu gene induction at 0.0002 mg/ml in absence of Sprague-Dawley rat liver S9 fraction after by SOS/umu assay relative to control; format: toxicity, organism-based; details: salmonella enterica subsp. enterica serovar typhimurium, read-out: FC
[27] = Genotoxicity in Salmonella typhimurium TA1535 harboring pSK1002 assessed as umu gene induction at 0.0005 mg/ml in absence of Sprague-Dawley rat liver S9 fraction after by SOS/umu assay relative to control; format: toxicity, organism-based; details: salmonella enterica subsp. enterica serovar typhimurium, read-out: FC
[28] = Genotoxicity in Salmonella typhimurium TA1535 harboring pSK1002 assessed as umu gene induction at 0.016 mg/ml in presence of Sprague-Dawley rat liver S9 fraction after by SOS/umu assay relative to control; format: toxicity, organism-based; details: salmonella enterica subsp. enterica serovar typhimurium, read-out: FC
[29] = Genotoxicity in Salmonella typhimurium TA1535 harboring pSK1002 assessed as survival at 0.016 mg/ml in presence of Sprague-Dawley rat liver S9 fraction after by SOS/umu assay relative to control; format: toxicity, organism-based; details: salmonella enterica subsp. enterica serovar typhimurium, read-out: Survival
[30] = Genotoxicity in Salmonella typhimurium TA1535 harboring pSK1002 assessed as survival at 0.016 mg/ml in absence of Sprague-Dawley rat liver S9 fraction after by SOS/umu assay relative to control; format: toxicity, organism-based; details: salmonella enterica subsp. enterica serovar typhimurium, read-out: Survival
[31] = Genotoxicity in Salmonella typhimurium TA1535 harboring pSK1002 assessed as survival at 0.008 mg/ml in absence of Sprague-Dawley rat liver S9 fraction after by SOS/umu assay relative to control; format: toxicity, organism-based; details: salmonella enterica subsp. enterica serovar typhimurium, read-out: Survival
[32] = Genotoxicity in Salmonella typhimurium TA1535 harboring pSK1002 assessed as umu gene induction at 0.008 mg/ml in absence of Sprague-Dawley rat liver S9 fraction after by SOS/umu assay relative to control; format: toxicity, organism-based; details: salmonella enterica subsp. enterica serovar typhimurium, read-out: FC
[33] = Genotoxicity in Salmonella typhimurium TA1535 harboring pSK1002 assessed as umu gene induction at 0.008 mg/ml in presence of Sprague-Dawley rat liver S9 fraction after by SOS/umu assay relative to control; format: toxicity, organism-based; details: salmonella enterica subsp. enterica serovar typhimurium, read-out: FC
[34] = Genotoxicity in Salmonella typhimurium TA1535 harboring pSK1002 assessed as umu gene induction at 0.016 mg/ml in absence of Sprague-Dawley rat liver S9 fraction after by SOS/umu assay relative to control; format: toxicity, organism-based; details: salmonella enterica subsp. enterica serovar typhimurium, read-out: FC
[35] = Genotoxicity in Salmonella typhimurium TA1535 harboring pSK1002 assessed as survival at 0.008 mg/ml in presence of Sprague-Dawley rat liver S9 fraction after by SOS/umu assay relative to control; format: toxicity, organism-based; details: salmonella enterica subsp. enterica serovar typhimurium, read-out: Survival

SMILES	IC50 (Plasmodium falciparum [1]) [µM]	fold induction at 0.0002 mg/ml [2]	CC50 [3] [µM]	fold induction at 0.004 mg/ml [4]	fold induction at 0.002 mg/ml [5]	viability at 0.0002 mg/ml [6] [%]	viability at 0.0002 mg/ml [7] [%]	viability at 0.004 mg/ml [8] [%]	fold induction at 0.001 mg/ml [9]	IC50 (Plasmodium falciparum [10]) [µM]	selectivity ratio [11]	viability at 0.002 mg/ml [14] [%]	viability at 0.004 mg/ml [15] [%]	viability at 0.001 mg/ml [16] [%]	fold induction at 0.002 mg/ml [17]	fold induction at 0.001 mg/ml [18]	fold induction at 0.0005 mg/ml [19]	fold induction at 0.004 mg/ml [20]	viability at 0.001 mg/ml [21] [%]	viability at 0.0005 mg/ml [22] [%]	other results
OC(CCN1CCN(C(c2ccccc2)c2ccccc2)CC1)c1ccc(F)cc1 (stereo not given)	0.62	1	252	1	1.1	102	101	87	1	1.08	406	89.6	97.8	95.7	1.5	1	1.1	1	94.9	86.4	inhibition (Plasmodium berghei [12]): inactive; MSD (Plasmodium berghei [13]): 8 days; viability at 0.0005 mg/ml [23]: 100%; viability at 0.002 mg/ml [24]: 95.9%; solubility [25]: Insoluble; fold induction at 0.0002 mg/ml [26]: 1.1; fold induction at 0.0005 mg/ml [27]: 1
OC(CCN1CCN(C(c2ccccc2)c2ccccc2)CC1)c1ccc(Br)cc1 (stereo not given)	3.09	1	351	1	0.8	107	96.7	87.2	0.7	52.2	114	85.9	114	84.1	1.1	1	0.5	1	98.3	104	fold induction at 0.016 mg/ml [28]: 1; viability at 0.016 mg/ml [29]: 87.8%; viability at 0.016 mg/ml [30]: 121%; viability at 0.008 mg/ml [31]: 116%; fold induction at 0.008 mg/ml [32]: 1.1; fold induction at 0.008 mg/ml [33]: 0.9; viability at 0.0005 mg/ml [23]: 108%; viability at 0.002 mg/ml [24]: 105%; fold induction at 0.016 mg/ml [34]: 0.8; solubility [25]: Insoluble; fold induction at 0.0002 mg/ml [26]: 0.8; fold induction at 0.0005 mg/ml [27]: 0.8; viability at 0.008 mg/ml [35]: 98.1%
